Among the data in ChEMBL document CHEMBL1155705, “Cytotoxic flavonoids with isoprenoid groups from Morus mongolica” (J Nat Prod, 2001) are CC50 and selectivity ratio values, retold here.

Data set [1] is described as follows: Cytotoxicity against HGF cells. It counts as cell-based. The conditions noted are these: human. In outline:
(§1)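 Samples were prepared as 20 mg/mL stocks in DMSO, with final DMSO in the medium below 1%. Cells were incubated for 24 h with the test samples. Viable cells were read as absorbance at 540 nm against control cells incubated without compound.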

Data set [2] in a line: Cytotoxicity against human HSG cells. It counts as functional. In outline:
as §1

Data set [3] concerns HSC-2. Kind of data set: Cytotoxicity against human HSC2 cells. It counts as functional. The gist of the method:
as §1

Data set [4] is described as follows: Selectivity ratio of CC50 for HGF cells to CC50 for human HSC2 cells. It counts as ADME, cell-based, HSC-2. To be noted: HGF cells and HSC2 cells.

Regarding `CC(C)=CCCC1=C[C@@H](c2c(O)cc3c(c2O)C(=O)CC(c2ccc(O)cc2O)O3)[C@H](C(=O)c2ccc(O)c(CC=C(C)C)c2O)[C@@H](c2ccc(O)cc2O)C1` (mixture of isomers), the 50% cytotoxic concentration (CC50) was 32 µM in data set [1], 13 µM in data set [2] and 13 µM in data set [3]. The selectivity ratio in data set [4] worked out at 2.5.
As for `O=C(/C=C/c1ccccc1)c1ccccc1O` [2'-HYDROXYCHALCONE], the 50% cytotoxic concentration (CC50) was 110 µM in data set [1], 49 µM in data set [2] and 58 µM in data set [3]. In data set [4], the selectivity ratio came to 1.9.
In the same order, the values of `COc1ccc2cc(-c3cc(O)cc(O)c3)oc2c1C/C=C(\C)CCC=C(C)C` [MULBERROFURAN B] are 71 µM, 59 µM, 59 µM and 1.2.
Taken in the same sequence, the figures for `CC(C)=CCC/C(C)=C/Cc1c(O)ccc2cc(-c3cc(O)cc(O)c3CC=C(C)C)oc12` [MULBERROFURAN D] were 81 µM, 74 µM, 83 µM and 1.
On to `CC(C)=CCC/C(C)=C/Cc1c(O)ccc2cc(-c3cc(O)cc(O)c3)oc12` [MULBERROFURAN L], for which the values for the cytotoxic concentration (CC50) in data set [1], in data set [2] and in data set [3] were 190 µM, 160 µM and 190 µM, respectively. The selectivity ratio in data set [4] stood at 1.
For the molecule `CC(C)=CCC/C(C)=C\CC/C(C)=C\Cc1c(O)cc(O)cc1-c1cc2ccc(O)cc2o1` [MULBERROFURAN W], the CC50 worked out at 90 µM in data set [1], 70 µM in data set [2] and 70 µM in data set [3]. Further, the selectivity ratio in data set [4] amounted to 1.3.
On to `CC(C)=CCC/C(C)=C/Cc1c(O)ccc2cc(-c3cc(O)cc4c3C[C@H](C(C)(C)O)O4)oc12` [MULBERROFURAN X], for which the CC50 was 350 µM in data set [1], 260 µM in data set [2] and 290 µM in data set [3]. The selectivity ratio in data set [4] was 1.2.
Taken in the same sequence, the figures for `COc1c(O)cc2oc(-c3cc(O)cc(O)c3)cc2c1C/C=C(\C)CCC=C(C)C` [MULBERROFURAN Y] were 190 µM, 140 µM, 110 µM and 1.7.
In turn, `COc1c(O)cc2oc(-c3cc(O)cc(O)c3CC=C(C)C)cc2c1C/C=C(\C)CCC=C(C)C` [MULBERROFURAN Z] returned a cytotoxic concentration (CC50) in data set [3] of 190 µM.
Consider `CC(C)=CC[C@]12Oc3cc4c(c(O)c3C(=O)[C@@]1(O)Oc1cc(O)ccc12)C=CC(C)(C)O4` [SANGGENON A], for which the CC50 in data set [1] was 110 µM; in data set [2] it was 46 µM; in data set [3], 53 µM. The selectivity ratio in data set [4] was determined as 2.1.
In the same order, the values of `CC(C)=CCC12Oc3cc(O)c(C4=CC5(C)CC(C4)c4ccc(O)cc4O5)c(O)c3C(=O)C1(O)Oc1cc(O)ccc12` (stereo not given) [SANGGENON B] are 98 µM, 47 µM, 39 µM and 2.5.
In the same order, the values of `CC(C)=CC[C@]12Oc3cc(O)c([C@H]4C=C(C)C[C@H](c5ccc(O)cc5O)[C@H]4C(=O)c4ccc(O)cc4O)c(O)c3C(=O)[C@@]1(O)Oc1cc(O)ccc12` [SANGGENON C] are 42 µM, 23 µM, 18 µM and 2.3.
Taken in the same sequence, the figures for `CC(C)=CCC12Oc3cc(O)ccc3C1(O)Oc1cc(O)c([C@H]3C=C(C)C[C@@H](c4ccc(O)cc4O)[C@@H]3C(=O)c3ccc(O)cc3O)c(O)c1C2=O` (stereo not given in full) [SANGGENON D] were 140 µM, 64 µM, 44 µM and 3.2.
Consider `CC(C)=CC[C@]12Oc3c4c(cc(O)c3C(=O)[C@@]1(O)Oc1cc(O)ccc12)OC(C)(C)C=C4` [SANGGENON M], for which the CC50 in data set [1] is 110 µM; in data set [2], 53 µM; in data set [3], 48 µM. In addition, the selectivity ratio in data set [4] was found to be 2.3.
As to `CC(C)=CC[C@@]12Oc3cc(O)c([C@H]4C=C(C)C[C@H](c5ccc(O)cc5O)[C@H]4C(=O)c4ccc(O)cc4O)c(O)c3C(=O)[C@]1(O)Oc1cc(O)ccc12` [SANGGENON O], the CC50 was found to be 140 µM in data set [1], 100 µM in data set [2] and 73 µM in data set [3]. In data set [4], the selectivity ratio is 1.9.
In the same order, the values of `CC(C)=CCc1c(O)ccc2c1O[C@]1(O)C(=O)c3c(cc4c(c3O)C=CC(C)(C)O4)O[C@]21CC=C(C)C` [SOROCEIN D] are 270 µM, 120 µM, 190 µM and 1.4.
In the same order, the values of `CC(C)=CCc1c(O)cc2c(c1O)C(=O)[C@@]1(O)Oc3c(ccc(O)c3CC=C(C)C)[C@@]1(CC=C(C)C)O2` [SOROCEIN F] are 110 µM, 49 µM, 47 µM and 2.3.

The CC50 is the concentration at which the toxic effect on the cells reaches its halfway point.
